In ChEMBL document CHEMBL4513216, “Probing the Open Global Health Chemical Diversity Library for Multistage-Active Starting Points for Next-Generation Antimalarials” (ACS Infect Dis, 2020):

Assay: Toxicity liver stage against HepG2, at 10uM
Type: cell-based
Design: test concentration 10 uM, cell line HepG2-A16-CD81EGFP
Settings: human, HepG2-A16-CD81EGFP cells; read-out: INHIBITION
How it was run: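 Uninfected HepG2-A16-CD81EGFP cells, 3 × 10^3 per well, 1536-well, plated on prespotted compound at 10 μM final, parasite-free screening media added to match infected plates; puromycin 10 μM positive, DMSO 0.5% negative; run in parallel with 48 h PbLuc assay at 37 °C, 5% CO2; viability by CellTiter-Glo luminescence, normalized to controls.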

O=C(Nc1ccccc1C(=O)NCCN1CCOCC1)c1ccco1
cytotoxicity at 10 µM: -0.972%

CC(C)N1CCOC[C@H]1c1nc(C(C)(C)C)c[nH]1
cytotoxicity at 10 µM: -1.99%

CC(C)c1nnc(NC(=O)CSCc2cc(=O)n3ccccc3n2)s1
cytotoxicity at 10 µM: 2.08%

CN1CCN(CCCNC(=O)CCc2nc3cc(Br)cnc3[nH]2)CC1
cytotoxicity at 10 µM: -124%

O=C(NCCn1cnc(C2CCCC2)cc1=O)c1ccc(=O)[nH]n1
cytotoxicity at 10 µM: -0.895%

COC(=O)c1sccc1S(=O)(=O)NCCc1ccoc1
cytotoxicity at 10 µM: 2.6%

NCCc1c(-c2ccc(F)cc2)[nH][nH]c1=O
cytotoxicity at 10 µM: -1.3%

COc1ccccc1-n1c(O)cc(C)c(C#N)c1=O
cytotoxicity at 10 µM: 2.74%

CN1[C@@H](C(=O)NCC2CC2)C[C@@H]2CN(Cc3ccco3)C[C@@H]21
cytotoxicity at 10 µM: 4.68%

O=C(CCn1cc(Cl)cn1)Nc1nncs1
cytotoxicity at 10 µM: -9.61%

c1ccc(CCN2CCCC(c3ccnc4nccn34)C2)cc1 (stereo unspecified)
cytotoxicity at 10 µM: 4.22%

Nc1c(C(=O)C2CCCN(C(=O)C3CC3)C2)cnn1-c1ccc(F)cc1 (stereo unspecified)
cytotoxicity at 10 µM: 6.12%

O=C(N[C@@H]1CC[C@@H](N2CCOCC2)[C@@H]1O)c1cnn2cccnc12
cytotoxicity at 10 µM: -27.1%

O=C(c1n[nH]cc1Cl)N1CCCC(n2nnc3cc(F)ccc32)C1 (stereo unspecified)
cytotoxicity at 10 µM: -8.55%

Cc1nn(C)cc1CN1CCc2nc(-c3cccnc3)nc(O)c2C1
cytotoxicity at 10 µM: 22.5%

CC(C)N1CCC(Cc2cncc(-c3ccccc3C(=O)O)n2)CC1
cytotoxicity at 10 µM: 0.822%

Cc1ccc(S(=O)(=O)N2CCN(CCC(N)=O)CC2)s1
cytotoxicity at 10 µM: -9.88%

Cc1ccc(F)c2c1CCCN2Cc1cc(=O)n(C)c(=O)n1C
cytotoxicity at 10 µM: 13.6%

Cc1cc(-n2c(C)cn(CN(C)C3CCS(=O)(=O)C3)c2=O)no1 (stereo unspecified)
cytotoxicity at 10 µM: -0.872%

CN(C)CCN(Cc1ccc(F)cc1)C(=O)c1ccn(C)c(=O)c1
cytotoxicity at 10 µM: -4.62%

COc1ccccc1CCNC(=O)N(C)C(C)CS(C)(=O)=O (stereo unspecified)
cytotoxicity at 10 µM: -48.8%

CCS(=O)(=O)CC(=O)Nc1c(C)cnn1Cc1cc(F)ccc1F
cytotoxicity at 10 µM: -4.96%

CCOCCNC(=O)c1cc(Br)c2c(c1)OCCO2
cytotoxicity at 10 µM: 1.41%

CCOC(C)c1noc(CN2CCN(Cc3cccc(F)c3)CC2)n1 (stereo unspecified)
cytotoxicity at 10 µM: 7.66%

COc1ccccc1N1CCCC(Nc2ncccn2)C1=O (stereo unspecified)
cytotoxicity at 10 µM: 4.96%

Cc1cc(F)cc(S(=O)(=O)NC(=O)CCc2cncc(F)c2)c1
cytotoxicity at 10 µM: 7.78%

CN(Cc1cscn1)C1CCN(C(=O)OC(C)(C)C)CC1
cytotoxicity at 10 µM: -3.76%

CC(C)N1CCC(Nc2ccn(Cc3ccccn3)n2)C1=O (stereo unspecified)
cytotoxicity at 10 µM: -2.43%

CCC(C)NC(=O)c1ccc(NC(=O)CCc2ccncc2)c(C)c1 (stereo unspecified)
cytotoxicity at 10 µM: 4.31%

c1ccn2c(C3CCCN3Cc3nc(C4CC4)no3)nnc2c1 (stereo unspecified)
cytotoxicity at 10 µM: -2.59%

COC1CCN(C(=O)c2nn(-c3ccc(C(C)C)cc3)cc2O)CC1
cytotoxicity at 10 µM: -42.9%

Cc1nc(CN2C(=O)CC[C@@H]3[C@H]2CCN3C(=O)NC2CC2)cs1
cytotoxicity at 10 µM: 9.37%

Cc1nc2cc(C(=O)N3C[C@@H](NS(C)(=O)=O)[C@H](C(C)C)C3)ccc2[nH]1
cytotoxicity at 10 µM: -4.47%

CC(=O)NC1CCN(c2ncnc3c2c(C)nn3C)C1 (stereo unspecified)
cytotoxicity at 10 µM: -2.78%

Cc1ccnc(N2Cc3cnn(Cc4ccc(F)cc4)c3C2)n1
cytotoxicity at 10 µM: 3.59%

CCC(C)N(Cc1ccncc1)Cc1ccccc1Cn1cccn1 (stereo unspecified)
cytotoxicity at 10 µM: -44.4%

CC(=O)NCCc1ncnn1-c1ccc(F)c(Cl)c1
cytotoxicity at 10 µM: -15%

CCC(c1nc(C(C)C)nn1-c1ccccn1)n1cccn1 (stereo unspecified)
cytotoxicity at 10 µM: 5.66%

CCn1nc(C)cc1C(=O)N1C[C@@H](CN(C)C)[C@@H](CO)C1
cytotoxicity at 10 µM: 3.3%

C[C@@H]1CN(S(=O)(=O)N2CCOCC2)C[C@@]1(O)C1CC1
cytotoxicity at 10 µM: 5.91%

Cc1cc(CN[C@H](C(N)=O)[C@@H](C)O)c(C)s1
cytotoxicity at 10 µM: 9.5%

COCCCN1C(=O)CC[C@H]2CN(Cc3ncc[nH]3)CC[C@H]21
cytotoxicity at 10 µM: -0.462%

CCCc1nc(N2CCCN(c3ccncc3)CC2)c2cnn(C)c2n1
cytotoxicity at 10 µM: -2.47%

Cc1cnn(CC(=O)N2CCC3(CCC(=O)N(C4CCCC4)C3)CC2)c1
cytotoxicity at 10 µM: 3.03%

O=C(c1ccc(-c2cccc3c2CCNC3)o1)N1CCOCC1
cytotoxicity at 10 µM: 3.34%

OC1CCN(c2ccnc(NCCc3ccccc3Cl)n2)CC1
cytotoxicity at 10 µM: 16.5%

CCNc1ncc(C(=O)NC(CCN(C)C)c2ccccc2)cn1 (stereo unspecified)
cytotoxicity at 10 µM: 4.8%

CC(Cn1cccn1)C(=O)N1CCC(NS(C)(=O)=O)CC1 (stereo unspecified)
cytotoxicity at 10 µM: -8.34%

c1ccc(-c2ncc(CN3CCCCC3CCn3cccn3)cn2)nc1 (stereo unspecified)
cytotoxicity at 10 µM: -3.34%

Cc1cnc(N)nc1NCCSCc1[nH]cnc1C
cytotoxicity at 10 µM: 4.34%

O=C(NC1CCCCC1)N1C[C@H]2CN(c3cnccn3)C[C@@]2(C(=O)O)C1
cytotoxicity at 10 µM: 13.7%

CCc1noc(C)c1C(=O)N1CCCCC1Cn1cc(C)cn1 (stereo unspecified)
cytotoxicity at 10 µM: 10.8%

OCCn1nccc1C1CCN(CCOc2ccc(Cl)cc2)CC1
cytotoxicity at 10 µM: -4.68%

COc1ccc(OCCN(C)Cc2nc3c(cnn3C)c(=O)[nH]2)cc1
cytotoxicity at 10 µM: -4.03%

COc1cccc(C(=O)NS(=O)(=O)c2cccc(C#N)c2)c1
cytotoxicity at 10 µM: -6.12%

COc1cccc(CNCc2c(C)nn(C)c2N(C)C)c1
cytotoxicity at 10 µM: -2.51%

Cc1cc(CN2CCN(C(=O)NC(C)c3cccs3)CC2)on1 (stereo unspecified)
cytotoxicity at 10 µM: -7.72%

Cc1cc(C)n(CC2CCCN2C(=O)c2ccc(N(C)C)nn2)n1 (stereo unspecified)
cytotoxicity at 10 µM: 1.53%

Cc1nc(C)n(CC2CCCN(CCc3ccccc3)C2)n1 (stereo unspecified)
cytotoxicity at 10 µM: -3.12%

CCOc1cccc2c1OCC(C(=O)NS(=O)(=O)c1ccc(Br)s1)=C2
cytotoxicity at 10 µM: -11.6%

CCc1nc(CN2CCCN(C(=O)c3cc(C)on3)CC2)cs1
cytotoxicity at 10 µM: -7.81%

O=C(CN1CCCC(Cn2cncn2)C1)NCc1ccco1 (stereo unspecified)
cytotoxicity at 10 µM: -0.587%

O=C(CCC1CCCO1)NCc1ccnc(-n2cccn2)c1 (stereo unspecified)
cytotoxicity at 10 µM: -14.6%

O=C(CCc1cccs1)N1CCC(Nc2cccnn2)CC1
cytotoxicity at 10 µM: -10.5%

CCc1nnc2n1CCN(Cc1ccc(C(=O)N3CCCC3)cc1)C2
cytotoxicity at 10 µM: -3.29%

CC(C)(C)C(=O)NS(=O)(=O)c1ccc(C#N)cc1C(F)(F)F
cytotoxicity at 10 µM: -7.52%

CCC(NC(=O)c1ccco1)c1ccccc1OCC(=O)N1CCCC1 (stereo unspecified)
cytotoxicity at 10 µM: 4.9%

O=C(O)c1cc(S(=O)(=O)N2CCOc3ccccc32)ccc1F
cytotoxicity at 10 µM: -2.94%

CC(=O)N(Cc1noc(C2CC2)n1)C1CCN(Cc2ccncc2)C1 (stereo unspecified)
cytotoxicity at 10 µM: -13.8%

Cc1nn(C)c(C)c1CC(=O)N1CCC(N(C)c2cccnn2)CC1
cytotoxicity at 10 µM: -3.33%

Cc1nn(CC(=O)N2CCC(Nc3cccnn3)CC2)c(C)c1Cl
cytotoxicity at 10 µM: -12%

OC(CN1CCCCCCC1)c1ccc(F)cc1 (stereo unspecified)
cytotoxicity at 10 µM: -10.4%

CC(NC(=O)NCCCn1ccnc1)c1ccc2c(c1)CCC(=O)N2 (stereo unspecified)
cytotoxicity at 10 µM: -4.74%

Cn1cc(C2CCCN2C(=O)Cc2n[nH]c3ccccc23)cn1 (stereo unspecified)
cytotoxicity at 10 µM: 2.56%

Cc1cnn(CC2CCCN2Cc2nc3ccccc3n2C)c1 (stereo unspecified)
cytotoxicity at 10 µM: -14.5%

Cc1cc(C)n(CC2CCCCN2C(=O)c2cnn(C)c2)n1 (stereo unspecified)
cytotoxicity at 10 µM: 6.79%

OCC1CCCN1c1cc(NCc2ccc(Cl)s2)ncn1 (stereo unspecified)
cytotoxicity at 10 µM: -2.96%

Cn1cncc1CN1CCC(O)(Cn2nc(-c3cccs3)oc2=O)CC1
cytotoxicity at 10 µM: -5.46%

Cc1ncsc1C(=O)NCCn1nc(C2CCNC2)c2cccnc21 (stereo unspecified)
cytotoxicity at 10 µM: -0.98%

COCc1ccc(CN2CCC(O)(Cn3ccc4ncccc43)CC2)o1
cytotoxicity at 10 µM: 4.45%

c1cnc2c(c1)cc([C@@H]1CCCO1)n2CCN1CCCCC1
cytotoxicity at 10 µM: -25.9%
